We go through eight compounds from ChEMBL document CHEMBL4024790 (J Med Chem, 2018).

The species entered for data set [1] is Rattus norvegicus.
Data set [2] can be described thus: 1-octanol/phosphate buffer solution partition coefficient, log D of the compound at pH 7.4 after 1 hr by LC-MS/MS method. The format is physicochemical.
Data set [3] concerns the target cGMP-specific 3',5'-cyclic phosphodiesterase (Homo sapiens, UniProt O76074). Briefly: Inhibition of PDE5A1 (unknwon origin) using [3H]cGMP as substrate after 30 mins by SPA.
Data set [4] deals with Liver. Briefly: Drug level in rat liver microsomes treated with 4-(azetidin-1-yl)-7-methyl-5-(1-methyl-5-(5-(trifluoromethyl)pyridin-2-yl)-1H-pyrazol-4-yl)imidazo[1,5-f][1,2,4]triazine at 1 to 50 uM after 1 hr by LC-MS/MS analysis. The format is ADME, microsome. The procedure, abridged: (§1)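 Rat, dog or human liver microsomes or hepatocytes (P450 0.35–0.5 µM final) incubated with compound at 1, 10 or 50 µM in 100 mM phosphate buffer with 1 mM NADP regenerating system, 37°C for 1 h; quenched with 4 volumes acetonitrile, centrifuged, supernatant evaporated, reconstituted in 5% aqueous acetonitrile and analysed by reversed-phase LC.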

A short description of data set [5]: Drug level in rat hepatocytes treated with 4-(azetidin-1-yl)-7-methyl-5-(1-methyl-5-(5-(trifluoromethyl)pyridin-2-yl)-1H-pyrazol-4-yl)imidazo[1,5-f][1,2,4]triazine at 1 to 50 uM after 1 hr by LC-MS/MS analysis. The format is ADME, cell-based, Hepatocyte. The method, boiled down: as §1
Data set [6] relates to Liver. As to the kind of experiment: Drug level in human liver microsomes treated with 4-(azetidin-1-yl)-7-methyl-5-(1-methyl-5-(5-(trifluoromethyl)pyridin-2-yl)-1H-pyrazol-4-yl)imidazo[1,5-f][1,2,4]triazine at 1 to 50 uM after 1 hr by LC-MS/MS analysis. The format is ADME, microsome. The procedure, abridged: as §1
(Microsomes from liver hold many membrane-bound enzymes, among them those of drug oxidation.)

Data set [7] has as its system Liver. As to the kind of experiment: Drug level in dog liver microsomes treated with 4-(azetidin-1-yl)-7-methyl-5-(1-methyl-5-(5-(trifluoromethyl)pyridin-2-yl)-1H-pyrazol-4-yl)imidazo[1,5-f][1,2,4]triazine at 1 to 50 uM after 1 hr by LC-MS/MS analysis. It is filed as ADME, Canis lupus familiaris, microsome. The method, boiled down: as §1
A short description of data set [8]: Drug level in human hepatocytes treated with 4-(azetidin-1-yl)-7-methyl-5-(1-methyl-5-(5-(trifluoromethyl)pyridin-2-yl)-1H-pyrazol-4-yl)imidazo[1,5-f][1,2,4]triazine at 1 to 50 uM after 1 hr by LC-MS/MS analysis. The format is ADME, cell-based, Hepatocyte. The method, boiled down: as §1
Data set [9] in a line: Drug level in dog hepatocytes treated with 4-(azetidin-1-yl)-7-methyl-5-(1-methyl-5-(5-(trifluoromethyl)pyridin-2-yl)-1H-pyrazol-4-yl)imidazo[1,5-f][1,2,4]triazine at 1 to 50 uM after 1 hr by LC-MS/MS analysis. It is filed as ADME, cell-based, Canis lupus familiaris, Hepatocyte. The method, boiled down:
as §1

The next data set deals with human MDR1. Briefly: Passive permeability from apical to basolateral side in MDCK cells expressing human MDR1. It is filed as ADME, cell-based, Canis lupus familiaris. The note with it: dog, read-out: permeability.
For another data set, the system named is Plasma. Briefly: Drug uptake in rat plasma at 5 to 250 mg/kg/day, po up to 15 days by microscopic method. The format is ADME, organism-based. As to conditions: in vivo, 360 h; call rule not given here. The procedure, abridged: (§2)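 Exploratory rat toxicity study, oral dosing at 5, 50 and 250 mg/kg/day for up to 15 days, with microscopic examination of heart and vasculature and measurement of plasma and brain exposure.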

In data set [10] the test system is Rattus norvegicus. Briefly: Cardiotoxicity in rat at 5 to 250 mg/kg/day, po up to 15 days by microscopic method. It is filed as toxicity, organism-based. The note with it: in vivo, 360 h. The method, boiled down: as §2
A short description of data set [11]: Apparent intrinsic clearance in human liver microsomes. The format is ADME, microsome. As to conditions: read-out: CLH(app).
Data set [12] concerns Rattus norvegicus. Briefly: Toxicity in rat assessed as effect on vasculature at 5 to 250 mg/kg/day, po up to 15 days by microscopic method. It is filed as organism-based. As to conditions: in vivo, 360 h.
The test system of a further data set is Canis familiaris. Briefly: Cardiotoxicity in dog assessed as arteriopathy in arteries at >= 20 mg/kg/day, po for 14 days by microscopic method. It is filed as toxicity, organism-based, Canis lupus familiaris. The note with it: in vivo, 336 h.
A further data set concerns Brain. Briefly: Drug uptake in rat brain at 5 to 250 mg/kg/day, po up to 15 days by microscopic method. It is filed as ADME, organism-based. The note with it: in vivo, 360 h. The method, boiled down:
as §2

The term logD denotes lipophilicity at a set pH, counting ionised and neutral species. Higher therefore signals a more lipophilic compound. What is called IC50 is the concentration at which inhibition is half-maximal. High values mean lower potency, low ones higher potency.

Regarding `Cn1ncc(-c2nn(C)c3ncnc(N4CCC4)c23)c1-c1ccc(C(F)(F)F)cc1`, in the data set listed under Rattus norvegicus [1], the fIC50 came to 11 nM. The compound also came in with a logD at 1 h in data set [2] of 2.9.

For `CCCc1nn(C)c2c(=O)nc(-c3cc(S(=O)(=O)N4CCN(CC)CC4)ccc3OCC)[nH]c12`, the IC50 in data set [3] came to 8.9 nM.

With `Cc1nc(-c2cnn(C)c2-c2ccc(C(F)(F)F)cn2)c2c(N3CC(O)C3)ncnn12`, the Drug metabolism result (with Liver [4]; in [5]; with Liver [6]; with Liver [7]; in [8]; in data set [9]) was “Metabolite_Detected” each time.

For the compound `Cc1nc(-c2cnn(C)c2-c2ccc(C(F)(F)F)cn2)c2c(NCCC(=O)O)ncnn12`, the Drug metabolism entry (in the data set on Liver [4]; in data set [5]; with Liver [6]; in the data set on Liver [7]; in data set [8]; in data set [9]) was “Metabolite_Detected” in each case. Also, the Papp A→B with human MDR1 was 1.1 ×10⁻⁶ cm/s.

As to `CNc1ncnn2c(C)nc(-c3cnn(C)c3-c3ccc(C(F)(F)F)cn3)c12`, the Drug uptake entry in the data set on Plasma and in the data set on Brain was “Active” in each case. For the same compound, the results for the Activity entry with Rattus norvegicus [10], with Rattus norvegicus [12] and in the data set on Canis familiaris were “Non-Toxic”, “Non-Toxic” and “Toxic”, respectively. The CLint scaled in [11] worked out at 9.5 mL/min/kg. Also, the logD at 1 h in data set [2] came to 1.8.

Turning to `Cc1nc(-c2cnn(C)c2-c2ccc(Cl)cn2)c2c(N3CCC3)ncnn12`, the Activity result in the data set on Rattus norvegicus [10] and in the data set with Rattus norvegicus [12] was “Toxic” in each case. In data set [11], the CLint scaled worked out at 13 mL/min/kg. Also, in data set [2], the logD at 1 h is 1.7.

For `Cc1nc(-c2cnn(C)c2-c2ccc(C(F)(F)F)cc2)c2c(N3CCC3)ncnn12`, the CLint scaled in data set [11] worked out at 93 mL/min/kg.

In the case of `CNc1ncnn2c(C)nc(-c3cnn(C)c3-c3ccc(C(F)(F)F)cc3)c12`, the Activity result in the data set on Rattus norvegicus [10] and in the data set on Rattus norvegicus [12] was “Toxic” each time. The CLint scaled in [11] was determined as 33 mL/min/kg. In [2], the logD at 1 h stood at 2.8.
